Ecoli tolC: growth inhibitors of E. coli tolC mutant, primary screen, strain BW25113 ΔtolC::kan, 384-well. 65,000 tested, 2.2% active. OD615. growth inhibition, % at 10 µM (by protocol);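 active means growth inhibition at or above a cutoff equal to the mean over every tested compound plus 3 SD, cut at about 60% in these data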;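 further: growth measured after 20 h incubation at 37 °C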
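Material: E. coli BW25113 ΔtolC::kan, tolC deletion mutant strain. Measure: percent growth inhibition. Schedule: 37 °C, 20 h exposure. Doses: single-point testing at 10 µM. Signal: A615 absorbance measurement. Buffer or medium: kanamycin-containing LB broth (50 µg/mL).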
PostGolgi yeast: phenotypic screen on post-Golgi transport, primary screen; post-Golgi transport phenotypic cell assay; inhibition, % at 10 µM; 98,000 tested, 0.9% active;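 further: yeast cells grown in 1536-well plates; yeast grown about 18 h at 30C before absorbance read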
PostGolgi ctrl: growth inhibition of yeast control strain, primary screen, counter-screen for post-Golgi transport modulator project | inhibition, % at 10 µM | efflux-deficient yeast background strain, growth absorbance A615, 16 h | 98,000 tested, 5% active | AID 738, 2007
Her2 expr inh: inhibitors of Her2 protein expression, primary screen, SKBR-3 cells, AlphaScreen, 66K library. 65,000 tested, 0.69% active. SKBR-3 HER2 protein level, 18-24 h; hits give low values. Receptor tyrosine-protein kinase erbB-2 (Homo sapiens), P04626. HER2 level % of control, % at 10 µM;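 active means HER2 level under 5% of the carrier-only control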;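 further: 100% = DMSO carrier and 0% = 500 nM PU-H71 HSP90 inhibitor; lower value means stronger loss of Her2 protein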
Ecoli WT expand: growth inhibitors of wild-type E. coli, primary screen, strain BW25113, expanded library, OD600. OD600 absorbance. growth inhibition, % at 100 µM. 98,000 tested, 0.15% active;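 active means growth inhibition above about 50% at one test dose, limit read from the data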;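 further: growth measured after 20 h incubation at 37 °C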
Numbers without * were called inactive; nt = no result shown. Rows were chosen to be rich in hits. Some 6.6% of all compounds tested hit in one or more screens of this group. Unless noted, no stated cut-off is given here; in the data, active means inhibition above about 30%; inactive means the rest.

SMILES	Ecoli tolC	PostGolgi yeast	PostGolgi ctrl	Her2 expr inh	Ecoli WT expand
CO/N=C(\Cn1ncc(NC2CCCCC2)c(Br)c1=O)c1ccc(Cl)cc1	nt	22.7	75.5*	nt	-5.0
Cc1cc2ncn(-c3ncnc4sc5c(c34)CCC(C)C5)c2cc1C (configuration not stated)	nt	3.6	69.8*	nt	6.0
O=c1[nH]cnc2c([N+](=O)[O-])cccc12	nt	-1.6	32.3*	nt	3.0
Cc1ccc2nc(-c3ccc(NS(C)(=O)=O)cc3)cc(-c3ccccc3)c2c1	nt	11.6	57.9*	nt	-15.0
COc1nc2ccc(C)cc2cc1-c1noc(-c2ccccc2)n1	nt	8.1	31.5*	nt	-11.0
CCSc1nnc(NC(=O)CSc2nc3c(c(=O)n2CCOC)SC(C)C3)s1 (configuration not stated)	7.0	nt	nt	93.2	nt
CCc1sc(C(=O)Nc2cc(Cl)ccc2N2CCCCC2)cc1C	nt	64.4*	41.4*	nt	-22.0
Cc1ccc(N(Cc2ccco2)C(=O)c2cccc(S(=O)(=O)N(C)C)c2)cc1	13.9	10.6	12.7	41.5	-4.0
CCC(=O)NCCC(c1ccco1)c1ccccc1OC (configuration not stated)	nt	1.4	-0.3	nt	-10.0
Cc1ccccc1NS(=O)(=O)c1cccc(-c2nnc(-c3ccccc3)o2)c1	10.5	-10.7	0.9	80.2	-2.0
Cc1c(C(=O)Nc2ccc(Oc3ccccc3)cc2)sc2nc3n(c(=O)c12)CCC3	nt	15.0	30.9*	nt	-17.0
CC1(C)Cc2c(cnn2-c2ccccc2)-c2c1c1ccccc1n2CC(O)CBr (configuration not stated)	nt	23.1	43.8*	nt	-2.0
Cc1cc2ncn(-c3ncnc4sc5c(c34)CCCC5)c2cc1C	nt	-5.9	38.7*	nt	-4.0
Cc1ccc(C)c(OCC(=O)N/N=C/c2ccsc2)c1	nt	-9.6	1.8	nt	-9.0
Cc1nn(Cc2ccc(C(=O)N3c4ccc(F)cc4CCC3C)o2)c(C)c1Br (configuration not stated)	96.5*	3.1	28.9	59.7	-5.0
CCOC(=O)c1c(C)n(C)c2ccc(OC)c(NC(=O)CN3CCN(C(=O)c4ccco4)CC3)c12	-10.1	18.2	5.6	73.3	4.0
CCCCC(=O)Nc1ccc(C(=O)Nc2nnc(COC)s2)cc1	nt	-2.2	-0.1	nt	-8.0
CCOC(=O)c1c(C)oc2c1c1c(c3ccccc32)OCN(Cc2cccnc2)C1	4.5	9.0	35.2*	55.1	-10.0
O=C(c1ccco1)N1CCN(C(=O)c2cnn3c2NC(c2cccs2)CC3C(F)(F)F)CC1 (configuration not stated)	6.7	13.5	9.6	144.6	2.0
CCOC(=O)C1CCCN(Cc2c(F)cccc2Cl)C1 (configuration not stated)	-9.3	1.8	2.4	119.8	10.0
Cc1ccccc1-n1c(=O)c2c(n3cnnc13)-c1ccccc1CC21CCCCC1	nt	-1.9	19.2	nt	13.0
Cc1cc(C)nc(N2CCCC(C(=O)Nc3cc(F)ccc3C)C2)n1 (configuration not stated)	12.8	2.8	30.1*	77.2	0.0
CCN(CC)C(=O)CC(c1ccccc1)c1ccco1 (configuration not stated)	nt	-3.1	3.0	nt	3.0
CC1CCC(C(C)C)C(OC(=O)CSc2nc(N)cc(=O)[nH]2)C1 (configuration not stated)	nt	-14.7	41.8*	nt	1.0
CN(C)/C=N/c1c(C(=O)NCc2ccccc2)nnn1Cc1ccccc1	-5.4	4.8	3.2	110.8	3.0
SMILES	Ecoli tolC	PostGolgi yeast	PostGolgi ctrl	Her2 expr inh	Ecoli WT expand
Cn1ncc(C#N)c1NC(=O)C1CC(c2ccc(Cl)cc2)=NO1 (configuration not stated)	nt	5.1	2.1	nt	4.0
CCC(=O)/C=C1/Sc2ccc(OC)cc2N1CC	nt	5.3	23.0	nt	7.0
CCOC(=O)c1sc(-c2ccccc2)cc1NC(=O)CSc1nnnn1C	25.0	8.8	74.0*	123.8	-16.0
CC1=C(C(=O)N(C)C)C(c2cccc(Cl)c2)NC(=O)N1 (configuration not stated)	1.8	-3.8	5.0	nt	-2.0
Cc1nc(N2CCC(C)CC2)c2oc3ccccc3c2n1	nt	3.7	30.0*	nt	-2.0
O=C(Nc1nccs1)C1CCCN(S(=O)(=O)c2cccc3cccnc23)C1 (configuration not stated)	2.9	2.4	4.8	97.0	0.0
O=C(Nc1cccc(F)c1)N(Cc1ccc(Cl)cc1)CC(O)C(F)(F)F (configuration not stated)	nt	13.3	57.8*	nt	7.0
O=C(N/N=C/C1CCCCC1)c1ccccn1	nt	5.5	8.0	nt	0.0
